Redox H2O2 prof – compounds producing H2O2 with reducing agent – biochemical, NIH compound library profiling, artefact control for MLSCN library redox annotation, primary screen | DTT-dependent redox cycling H2O2, phenol red/HRP absorbance; 100% = 100 µM peroxide control, 0% = buffer | activation, % at 10 µM | 200,000 compounds, 0.03% hits | AID 878;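 active means activation of at least 50% relative to the plate's high and low controls in the primary single-dose screen; inactive means activation below 50%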;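 further: compound incubated with DTT at 0.8 mM final as the reducing agent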
G6PDH CS – inhibits Leuconostoc G6PDH, flagging false hits in G6PDH-based assays | inhibition, % at 5 µM | 200,000 compounds, 0.12% hits | Purified L. mesenteroides G6PDH, diaphorase/resazurin coupled fluorescence, 45 min
Diaph act CS – counter-screen for diaphorase-based assays: diaphorase activators and chemical reducers; AID 1229; 190,000 compounds, 0.005% hits; Diaphorase/resazurin coupled assay, resorufin fluorescence, 16 min; stronger effect = higher value; 1 = vehicle wells, 0 = NADH-free wells; activation factor at 20 µM;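 active means diaphorase activity raised at least twofold by the compound at 20 µM; inactive means activation factor below 2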
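Material: purified diaphorase enzyme from Clostridium kluyveri / Medium: HEPES pH 7.4 buffer with MgCl2 and Tween 20 / Schedule: enzyme reaction of 16 min at room temperature / Measured by: resorufin fluorescence, excitation 544 nm, emission 590 nm / Evaluation: rise in resorufin formation, marking diaphorase activation or chemical reduction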
PfG6PD inh – PfG6PD (Plasmodium falciparum) enzyme inhibition. PfGluPho enzyme, NADPH resazurin-diaphorase fluorescence. inhibition, % at 20 µM. 350,000 compounds, 0.78% hits. AID 504690;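 active means inhibition reaching at least a set limit at 20 µM in the primary screen, cut at about 59% in these data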;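 further: 0% = DMSO wells with substrate and 100% = DMSO wells lacking glucose-6-phosphate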
Lmaj promast – reduces viability of Leishmania major promastigotes; resazurin fluorescence viability; inhibition, % at 10 µM; 200,000 compounds, 9% hits; AID 1063;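 further: promastigotes grown with compound for 44 hours at 28 °C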
Diaph inh CS – inhibits diaphorase or chemically oxidizes, flagging diaphorase assay artifacts. inhibition, % at 20 µM. diaphorase resazurin-to-resorufin fluorescence, NADH, 16 min; bacterial (C. kluyveri) enzyme, not human. 190,000 compounds, 0.69% hits;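 active means primary screen inhibition at 20 µM above a set limit, cut at about 50% in these data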;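 further: plate controls were DMSO with full reaction for no effect and wells lacking NADH for full effect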
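System: Diaphorase enzyme from Clostridium kluyveri | Amount: Enzyme working solution with 0.14 U/mL diaphorase | Benchmarks: No-NADH positive control and DMSO neutral control | Signal: Fluorescence of resorufin formed from resazurin, Ex 544/Em 590 nm | Schedule: 16-min room-temperature incubation before reading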
PfG6PD confirm – confirmation of Plasmodium falciparum G6PD inhibitors. shares compounds with PfG6PD inh. recombinant PfGluPho, NADPH-diaphorase-resazurin fluorescence. inhibition, % at 20 µM. 2,400 compounds, 34% hits;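 active means inhibition of at least 50% at 20 µM in any single replicate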;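 further: 0% = DMSO with substrate and 100% = DMSO lacking glucose-6-phosphate substrate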
Diaphorase 10uM – diaphorase inhibition or oxidation at 10 uM NADPH; shares compounds with PfG6PD inh; diaphorase-coupled resazurin reduction, fluorescence, NADPH 10 uM; inhibition, % at 20 µM; 820 compounds, 39% hits;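 active means average inhibition reaching 50% or more with the compound at 20 µM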;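 further: resorufin red fluorescence formed as diaphorase reduces resazurin using NADPH; 0% = DMSO with enzyme and 100% = DMSO without enzyme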
Diaph ctr 30uM – inhibits diaphorase or oxidizes, flagging false PfG6PD hits; shares compounds with PfG6PD inh; Diaphorase/resazurin coupled assay, resorufin fluorescence, 30 uM NADPH; inhibition, % at 20 µM; 820 compounds, 29% hits; AID 504863;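 active means inhibition averaging 50% or more, tested at 20 µM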;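 further: 0% = DMSO with enzyme and 100% = DMSO wells lacking diaphorase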
The depositor's hits bear a star; nt = no result given. The full list was thinned out, with hits kept by preference. Unless noted, no stated cut-off is given here; in the data, active means inhibition above about 50%; inactive means the rest.

SMILES | Redox H2O2 prof | G6PDH CS | Diaph act CS | PfG6PD inh | Lmaj promast | Diaph inh CS | PfG6PD confirm | others
CC(=O)Nc1ccc(S(=O)(=O)NNc2ccc([N+](=O)[O-])cc2)cc1 | nt | nt | nt | 75* | nt | nt | 33
CCC(CC)c1nnc(NC(=O)c2cccnc2SC)s1 | -2 | -3 | 0.9 | -18 | -3 | 11 | nt
CNC(=S)N1N=C(c2ccc(OC)cc2)CC1c1ccccc1Cl (stereo not given) | nt | nt | nt | 10 | nt | nt | nt
Oc1ccc(N2CCN(Cc3c(-c4ccccc4)nc4ccccn34)CC2)cc1 | nt | nt | nt | 59* | nt | nt | -1
CC1(OC(=O)CCc2ccccc2)C(=O)C=C2C=C(c3ccc(C#N)cc3)N(Cc3ccccc3)C=C2C1=O (stereo not given) | nt | nt | nt | 84* | nt | nt | 36
CCc1ccc(C(=O)OCC(=O)c2c(N)n(CC(C)C)c(=O)n(C)c2=O)cc1 | 0 | 6 | 1.1 | 9 | -3 | -12 | nt
Cc1ccc(S(=O)(=O)N2CCOCC2)cc1C(=O)N1CCN(S(=O)(=O)c2ccccc2F)CC1 | nt | nt | nt | -8 | nt | nt | nt
COC(=O)CCC(=O)OC1(C)C(=O)C2=CN(CC3CC3)C(c3ccc(OC)cc3)=CC2=C(Br)C1=O (stereo not given) | nt | nt | nt | 76* | nt | nt | 44
COc1cc(OC)cc(-c2nc(-c3ccccc3OC)no2)c1 | 2 | 3 | 0.9 | 2 | 1 | 6 | nt
CC1CCN(S(=O)(=O)c2nnc(NC(=O)c3cccc(Cl)c3)s2)CC1 | nt | nt | nt | 86* | nt | nt | 42
COc1ccccc1C(c1nnnn1CCc1ccccc1)N1CCN(c2ccccc2)CC1 (stereo not given) | 2 | 0 | 0.8 | 13 | 14 | 20 | nt
CC(C)(C=O)C1=CC(=O)c2ccccc2C1=O | 0 | 45 | 0.8 | 119* | 56* | 16 | 103* | Diaphorase 10uM=85*;Diaph ctr 30uM=66*
COc1ccc(C2c3[nH]c4ccccc4c3CCN2C(=O)Cc2nonc2C)c(F)c1 (stereo not given) | nt | nt | nt | 18 | nt | nt | nt
NC(=S)NN=Cc1cc(-c2cccc(N)c2)ccn1 | nt | nt | nt | 69* | nt | nt | 36
CN1/C(=C\C=N\O)C(C)(C)c2ccccc21 | 0 | 5 | 1 | 13 | 7 | 0 | nt
CCSC1=C(C#N)C(c2ccc(OC)c(OC)c2)CC(=O)N1 (stereo not given) | 1 | 12 | 0.9 | 7 | 11 | 8 | nt
COc1ccc(Cn2c(-c3ccc(OC)cc3)nc3c(c(=O)c4ccccc4n3C)c2=O)cc1 | 0 | -18 | 1 | nt | 11 | 0 | nt
CCOC(=O)C1(CCOc2ccccc2)CCN(Cc2cccc(OC)c2OC)CC1 | nt | nt | nt | 15 | nt | nt | nt
Cc1cccc(OCC(O)CN2CCOCC2)c1 (stereo not given) | nt | nt | nt | -5 | nt | nt | nt
CCOc1ccc2nc(N/C(N)=N/C(=S)Nc3ccc(C)c(C)c3)nc(C)c2c1 | 0 | -6 | 0.9 | -16 | 31 | 8 | nt
CC1=C/C(=N\OS(=O)(=O)c2ccccc2)C(C(C)C)=CC1=O | -1 | 40 | 0 | 98* | 100* | 101* | 96* | Diaphorase 10uM=76*;Diaph ctr 30uM=63*
COc1cc(N2C(=O)C=CC2=O)ccc1N1C(=O)C=CC1=O | nt | nt | nt | 121* | nt | nt | 105* | Diaphorase 10uM=-1;Diaph ctr 30uM=-18
Cc1nnc(N/N=C/c2ccc(-c3ccccc3F)o2)n1N | 1 | 8 | 0.9 | 67* | 48 | 5 | 56* | Diaphorase 10uM=22;Diaph ctr 30uM=20
O=C(CCCC(=O)Nc1ccc(Br)cc1)N/N=C/c1ccccc1 | nt | nt | nt | 60* | nt | nt | 42
O=c1ccn(-c2cccc(C(F)(F)F)c2)nc1-c1ccn(-c2cccc(Cl)c2)n1 | 2 | 2 | 0.8 | 87* | 6 | 19 | 67* | Diaphorase 10uM=61*;Diaph ctr 30uM=57*
SMILES | Redox H2O2 prof | G6PDH CS | Diaph act CS | PfG6PD inh | Lmaj promast | Diaph inh CS | PfG6PD confirm | others
Cc1c(C(=O)N(Cc2ccccc2Cl)C2CCS(=O)(=O)C2)oc2ccccc12 (stereo not given) | nt | nt | nt | 96* | nt | nt | 57* | Diaphorase 10uM=59*;Diaph ctr 30uM=46
c1ccc2c(c1)c1c(c3ccccc32)CN2CCCC2C1 (stereo not given) | nt | nt | nt | 65* | nt | nt | -28
CC(=O)c1sc2nsc(SCCN3CCOCC3)c2c1N | nt | nt | nt | 78* | nt | nt | -17
CCOCC(=O)Nc1nnc(COc2ccc(Cl)cc2)s1 | 0 | 9 | 1 | 62* | -6 | 4 | 15
O=C(O)COn1c(-c2ccc(Cl)cc2)nc2ccc(Cl)cc21 | -1 | 6 | 0.9 | 60* | 5 | 6 | 36
COc1cccc(C2(c3cccc(OC)c3)CC2C(=O)Nc2ccc(F)cc2)c1 (stereo not given) | 0 | 3 | 0.8 | 115* | 1 | 19 | 57* | Diaphorase 10uM=56*;Diaph ctr 30uM=37
O=C(Nc1sc2c(c1C(=O)O)CCCC2)c1cccc(Cl)c1 | nt | nt | nt | 62* | nt | nt | 38
COc1ccc(OC2C(=O)N(c3ccc(C)c(C)c3)C2c2ccc(OC)c(OC)c2)cc1 (stereo not given) | 0 | -20 | 0.8 | 97* | 9 | 22 | 28
Cc1ccc2nc(-c3cccc(N)c3)[nH]c2c1 | 1 | 6 | 1 | 62* | 7 | 2 | 29
Cc1cc(C(=O)N/N=C/c2cccc([N+](=O)[O-])c2)c(C)n1-c1ccccc1 | 0 | -7 | 0.8 | 60* | 18 | 19 | 28
CC(S(=O)(=O)c1ccccc1)S(=O)(=O)c1ccccc1 | nt | nt | nt | 1 | nt | nt | nt
Cc1cc(C)cc(NC(=S)/C(=C(\[O-])c2ccc(Cl)cc2Cl)[n+]2ccccc2)c1 | 0 | 3 | 0.9 | -2 | 27 | 11 | nt
CCc1ccc(C2CC(=O)N(c3cccc(F)c3)C3=C2C(=O)OC3)cc1 (stereo not given) | 0 | 4 | 0.9 | -8 | -7 | 9 | nt
COc1ccccc1NS(=O)(=O)c1cc(NC(=S)NCCN2CCOCC2)ccc1N1CCOCC1 | 0 | 2 | 1 | 66* | 6 | 4 | 40
CCn1c(N)c(C(=O)NCC2CCCO2)sc1=S (stereo not given) | 2 | 3 | 1.1 | 61* | -6 | -7 | 40
CCCC[n+]1ccn(C2=C([O-])c3ccccc3C(=O)/C2=N\S(=O)(=O)c2ccc(Br)cc2)c1 | -1 | 48 | 1.2 | 56 | 35 | -19 | nt
Cc1ccc(S(=O)(=O)NC2CCCC(C(=O)O)C2)cc1 (stereo not given) | 0 | 4 | 0.9 | -12 | -2 | 7 | nt
Cc1cc(C)nc(NN2C(=O)C=CC2=O)n1 | nt | nt | nt | 15 | nt | nt | nt
Cc1ccc(-n2c(COc3ccccc3)nnc2SCC(=O)O)cc1 | nt | nt | nt | -14 | nt | nt | nt
[O-]/[N+](=C\c1ccco1)c1ccc(Cl)cc1 | nt | nt | nt | 89* | nt | nt | 62* | Diaphorase 10uM=38;Diaph ctr 30uM=13
CCCCOC(=O)CSC1=C(C#N)C(c2ccc3c(c2)OCO3)CC(=O)N1 (stereo not given) | -1 | 2 | 1 | 0 | 20 | -2 | nt

Source: PubChem (several laboratories)
